# Measured values taken from ChEMBL document CHEMBL4038281, “Competitive protein tyrosine phosphatase 1B (PTP1B) inhibitors, prenylated caged xanthones from Garcinia hanburyi and their inhibitory mechanism” (Bioorg Med Chem, 2017).
# The source made the active and inactive calls. The rule behind the calls is not given here.
# Experiments:
# [1] = target: T1, Tyrosine-protein phosphatase non-receptor type 1 (Homo sapiens) (UniProt P18031); assay: Competitive inhibition of recombinant human PTP1B (1 to 322 residues) expressed in Escherichia coli at 99.4 to 397.8 uM using pNPP as substrate by Line-weaver burk plot method
# T1 sequence (whole entry): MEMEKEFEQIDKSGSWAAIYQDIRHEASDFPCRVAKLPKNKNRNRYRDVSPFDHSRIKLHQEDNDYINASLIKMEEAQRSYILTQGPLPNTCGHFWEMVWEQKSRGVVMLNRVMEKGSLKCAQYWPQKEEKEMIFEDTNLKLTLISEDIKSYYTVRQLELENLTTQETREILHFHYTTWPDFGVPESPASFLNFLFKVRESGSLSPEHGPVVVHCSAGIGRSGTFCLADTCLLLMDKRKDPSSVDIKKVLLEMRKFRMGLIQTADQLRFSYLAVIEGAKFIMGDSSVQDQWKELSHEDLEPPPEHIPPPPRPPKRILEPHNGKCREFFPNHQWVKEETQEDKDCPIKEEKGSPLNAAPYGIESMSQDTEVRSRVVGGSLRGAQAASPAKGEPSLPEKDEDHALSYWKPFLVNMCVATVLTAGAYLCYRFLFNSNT
# Summary of the method: (§1)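 Kinetics with pNPP substrate in 25 mM Tris-HCl (pH 7.5), 1 mM EDTA, 2 mM b-mercaptoethanol, 1 mM DTT, 37 °C. Initial velocities were recorded at several substrate and inhibitor concentrations and read at 405 nm. Vmax and Km came from Lineweaver-Burk plots, and the Kik/Kiv ratio was calculated per Yang et al.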
# [2] = target: T1, Tyrosine-protein phosphatase non-receptor type 1 (Homo sapiens); assay: Inhibition of recombinant human PTP1B (1 to 322 residues) expressed in Escherichia coli using pNPP as substrate incubated for 10 mins measured for 30 mins by spectrometric analysis
# Summary of the method: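 Enzyme (1 mg/mL stock) was mixed with sample in DMSO and 4 mM pNPP stock in 25 mM Tris-HCl pH 7.5, 1 mM EDTA, 2 mM b-mercaptoethanol and 1 mM DTT.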
# [3] = target: T1, Tyrosine-protein phosphatase non-receptor type 1 (Homo sapiens); assay: Competitive inhibition of recombinant human PTP1B (1 to 322 residues) expressed in Escherichia coli at 52.6 to 210.6 uM using pNPP as substrate by Line-weaver burk plot method
# Summary of the method: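 PTP1B activity was followed by pNPP hydrolysis at 405 nm in 25 mM Tris-HCl pH 7.5 with 1 mM EDTA, 2 mM b-mercaptoethanol and 1 mM DTT, at 37 °C, with compound added in DMSO. Initial velocities were taken across substrate and inhibitor concentrations. Km and Vmax came from Lineweaver-Burk plots, with Dixon plots also used, and the Kik/Kiv ratio was calculated after Yang et al.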
# [4] = target: T1, Tyrosine-protein phosphatase non-receptor type 1 (Homo sapiens); details: 457.3 to 1829.3 uM
# [5] = target: T1, Tyrosine-protein phosphatase non-receptor type 1 (Homo sapiens); details: 12.4 to 49.6 uM
# [6] = target: T1, Tyrosine-protein phosphatase non-receptor type 1 (Homo sapiens); details: 0.47 uM
# [7] = target: T1, Tyrosine-protein phosphatase non-receptor type 1 (Homo sapiens); assay: Competitive inhibition of recombinant human PTP1B (1 to 322 residues) expressed in Escherichia coli at 11.8 to 47.2 uM using pNPP as substrate by Line-weaver burk plot method; summary of the method: as §1
# [8] = target: T1, Tyrosine-protein phosphatase non-receptor type 1 (Homo sapiens); details: 11.7 to 47.1 uM
# [9] = target: T1, Tyrosine-protein phosphatase non-receptor type 1 (Homo sapiens); details: 49.5 to 198.1 uM
compound,measurement,setting,value
COC1=C2C(=O)c3c(O)c4c(c(CC=C(C)C)c3O[C@@]23[C@H]2C[C@@H]1C(=O)[C@]3(CC=C(C)C)OC2(C)C)O[C@](C)(CCC=C(C)C)C=C4,inhibition,[1],Active
same,inhibition,[2],Dose-dependent effect
CO[C@@H]1C2C(=O)c3c(O)c4c(c(CC=C(C)C)c3O[C@@]23[C@H]2C[C@@H]1C(=O)[C@]3(C/C=C(/C)C(=O)O)OC2(C)C)OC(C)(C)C=C4 (stereo not given in full),inhibition,[2],Dose-dependent effect
same,inhibition,[3],Active
CC(C)=CCc1c2c(c(O)c3c1O[C@]14C(=C[C@@H]5C[C@H]1C(C)(C)O[C@@]4(/C=C(/C)CO)C5=O)C3=O)C=CC(C)(C)O2,inhibition,[2],Dose-dependent effect
same,inhibition,[4],Active
CC(C)=CCC[C@]1(C)C=Cc2c(O)c3c(c(CC=C(C)C)c2O1)O[C@]12C(=C[C@@H]4C[C@H]1C(C)(C)O[C@@]2(C/C=C(/C)C(=O)O)C4=O)C3=O,inhibition,[5],Active
same,inhibition,[2],Dose-dependent effect
same,TDI,[6],Active
CO[C@@H]1C2C(=O)c3c(O)c4c(c(CC=C(C)C)c3O[C@@]23[C@H]2C[C@@H]1C(=O)[C@]3(C/C=C(/C)C(=O)O)OC2(C)C)O[C@](C)(CCC=C(C)C)C=C4 (stereo not given in full),inhibition,[7],Active
same,inhibition,[2],Dose-dependent effect
CO[C@@H]1C2C(=O)c3c(O)c(C/C=C(\C)CCC=C(C)C)c(O)c(CC=C(C)C)c3O[C@@]23[C@H]2C[C@@H]1C(=O)[C@]3(C/C=C(/C)C(=O)O)OC2(C)C (stereo not given in full),inhibition,[2],Dose-dependent effect
same,inhibition,[8],Active
CC(C)=CCC/C(C)=C/Cc1c(O)c(CC=C(C)C)c2c(c1O)C(=O)C1=C[C@@H]3C[C@H]4C(C)(C)O[C@@](C/C=C(/C)C(=O)O)(C3=O)[C@@]14O2,inhibition,[2],Dose-dependent effect
same,inhibition,[9],Active
